These results are taken from article PMC3523390 (Molecular pharmacology, 2010).

Where two headings read alike, the source gives them in different places.

The target in test [1] is T1, hPPARα (Homo sapiens, UniProt Q07869).
T1 sequence (Q07869 1-468): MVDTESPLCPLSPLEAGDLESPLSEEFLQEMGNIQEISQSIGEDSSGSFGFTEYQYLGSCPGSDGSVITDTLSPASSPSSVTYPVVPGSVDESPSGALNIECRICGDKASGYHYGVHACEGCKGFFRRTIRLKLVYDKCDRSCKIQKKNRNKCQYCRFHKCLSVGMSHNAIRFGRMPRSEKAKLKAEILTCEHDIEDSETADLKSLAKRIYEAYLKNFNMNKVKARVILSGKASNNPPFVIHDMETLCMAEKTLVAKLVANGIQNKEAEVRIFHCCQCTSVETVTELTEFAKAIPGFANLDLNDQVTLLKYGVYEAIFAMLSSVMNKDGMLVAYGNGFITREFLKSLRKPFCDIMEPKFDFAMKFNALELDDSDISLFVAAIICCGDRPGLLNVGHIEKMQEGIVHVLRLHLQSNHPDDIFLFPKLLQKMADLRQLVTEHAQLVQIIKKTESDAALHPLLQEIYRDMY
Kind of test: PPAR luciferase reporter gene transactivation in HEK-293 cells. The test is classed as cell-based. Conditions: HEK-293, 18 h, fold induction vs DMSO; N.D. = not detected up to 100 μM. (A reporter such as luciferase makes a cellular process visible.)

The target of test [2] is T2, hPPARγ LBD (Homo sapiens, UniProt P37231).
T2 sequence (P37231 238-503 limits assumed): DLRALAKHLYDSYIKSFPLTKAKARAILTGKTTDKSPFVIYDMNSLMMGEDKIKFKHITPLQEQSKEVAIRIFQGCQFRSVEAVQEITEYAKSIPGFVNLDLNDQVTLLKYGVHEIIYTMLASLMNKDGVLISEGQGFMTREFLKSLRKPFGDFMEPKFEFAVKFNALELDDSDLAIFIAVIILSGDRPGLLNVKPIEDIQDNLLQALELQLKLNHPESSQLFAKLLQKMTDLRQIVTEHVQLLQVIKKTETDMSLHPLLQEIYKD
Put plainly: LanthaScreen TR-FRET PPARγ competitive ligand binding assay. To be noted: for Ki: hPPARγ LBD, displacement of Fluormone Pan-PPAR Green, Cheng-Prusoff.

The target of test [3] is T3, Mouse PPARγ (Mus musculus, UniProt P37238).
T3 sequence (P37238 1-505): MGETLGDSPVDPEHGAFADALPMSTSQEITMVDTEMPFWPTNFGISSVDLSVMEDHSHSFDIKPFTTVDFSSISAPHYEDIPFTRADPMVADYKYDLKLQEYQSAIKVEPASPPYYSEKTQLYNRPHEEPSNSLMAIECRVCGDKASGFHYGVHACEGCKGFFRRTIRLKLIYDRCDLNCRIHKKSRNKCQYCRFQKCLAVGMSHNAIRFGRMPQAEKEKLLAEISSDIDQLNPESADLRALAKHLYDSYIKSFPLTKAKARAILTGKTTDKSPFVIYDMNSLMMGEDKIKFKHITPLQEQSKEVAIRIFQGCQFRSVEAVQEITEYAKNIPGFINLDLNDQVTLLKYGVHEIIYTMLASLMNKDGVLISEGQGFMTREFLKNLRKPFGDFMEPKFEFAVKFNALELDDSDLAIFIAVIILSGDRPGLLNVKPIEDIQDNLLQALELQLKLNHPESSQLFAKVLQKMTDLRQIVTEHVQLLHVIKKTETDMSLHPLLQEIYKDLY
Kind of test: PPAR luciferase reporter gene transactivation in HEK-293 cells. The test is classed as cell-based. Conditions: for Mouse PPARγ Maximal Fold Activation: fold induction vs DMSO.

Test [4] deals with 3T3-L1 preadipocytes. Kind of test: 3T3-L1 adipocyte differentiation. The test is classed as cell-based, rodent. To be noted: 10 μM compound, 7 to 8 days. The essentials: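 Mouse 3T3-L1 preadipocytes grown in DMEM with 10% calf serum to confluence (day −2), held 2 more days, then switched at day 0 to DMEM with 10% FCS, 1 μg/ml insulin and test compound (DMSO ≤0.1% final). Medium renewed every 2 days to day 7–8. Cells formalin-fixed 1 h, Oil Red O-stained 10 min, photographed; bound dye eluted in isopropanol, read at 550 nm.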

Test [5] has as its target T4, hPPARγ (Homo sapiens, UniProt P37231).
T4 sequence (P37231 1-477 isoform P37231-2): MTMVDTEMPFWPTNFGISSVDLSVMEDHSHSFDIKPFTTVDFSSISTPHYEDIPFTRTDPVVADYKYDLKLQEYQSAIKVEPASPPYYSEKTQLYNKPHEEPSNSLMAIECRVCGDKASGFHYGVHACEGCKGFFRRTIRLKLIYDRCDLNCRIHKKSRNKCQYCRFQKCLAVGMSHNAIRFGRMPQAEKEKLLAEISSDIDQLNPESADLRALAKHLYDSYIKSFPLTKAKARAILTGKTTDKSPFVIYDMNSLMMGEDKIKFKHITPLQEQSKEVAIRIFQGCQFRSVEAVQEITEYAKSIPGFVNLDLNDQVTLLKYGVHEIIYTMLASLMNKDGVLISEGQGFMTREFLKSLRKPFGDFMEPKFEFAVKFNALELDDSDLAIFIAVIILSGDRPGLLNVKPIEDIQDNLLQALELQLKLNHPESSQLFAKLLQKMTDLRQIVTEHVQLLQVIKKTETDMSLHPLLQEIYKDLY
Put plainly: PPAR luciferase reporter gene transactivation in HEK-293 cells. The class given is cell-based. Conditions: for hPPARγ Maximal Fold Activation / EC50: HEK-293, 18 h, N.D. = not detected up to 100 μM; for hPPARγ Maximal Fold Activation: fold induction vs DMSO; for concentration to reach saturation response (maximal activation): hPPARγ luciferase reporter, HEK-293; for EC50: read-out: hPPARγ EC50.

Test [6] has as its system 3T3-L1 cells and C3H10T1/2 cells. To be noted: ref Choi et al., 2009; cited from earlier work.
Test [7] concerns type 2 diabetic Goto-Kakizaki rats. To be noted: ref Sohn et al., 2007; cited from earlier work.
Test [8] addresses T2, hPPARγ LBD. Put plainly: LanthaScreen TR-FRET PPARγ coactivator. Conditions: 1 h incubation, 520 nm/495 nm ratio. The test is classed as biochemical. Background: Time-resolved FRET reads energy transfer from a long-lived donor to a nearby acceptor.
Where [9] appears, read: HEK-293, 18 h, N.D. = not detected up to 100 μM.
[10] abbreviates: read-out: Mouse PPARγ EC50, HEK-293, 18 h, N.D. = not detected up to 100 μM.

For the compound `CC(C)(Sc1ccc(CCN(CCCCC2CCCCC2)C(=O)NC2CCCCC2)cc1)C(=O)O` [GW7647], the “hPPARα Maximal Fold Activation” value in test [1] was found to be 3.09.

With `C=CCc1cc(OC)c(O)c(-c2cc(CC=C)cc(OC)c2O)c1` [Compound 1, dieugenol], in test [2], the affinity corresponds to a Ki of 0.24 µM. Moreover, the “Mouse PPARγ Maximal Fold Activation” value in test [3] (setting [9]) is recorded as 2.93. For the same compound, in test [3] (setting [10]), the 50% effective concentration (EC50) (in general, the concentration giving half of the maximal effect) was 0.93 µM. Also, the “adipogenic activity (differentiation to adipocytes, Oil Red O)” value in test [4] was “induced 3T3-L1 preadipocyte differentiation”. In test [5], the “hPPARγ Maximal Fold Activation” value was 3.58, the “concentration to reach saturation response (maximal activation)” value was “approximately 1 μM” and the EC50 stood at 0.62 µM.

Regarding `C=CCc1ccc(O)c(-c2cc(CC=C)ccc2O)c1` [Compound 3, magnolol], the adipocyte differentiation result in test [6] is “enhances adipocyte differentiation”. Also, in test [7], the fasting blood glucose result is “decreased” and the plasma insulin levels entry was “decreased”. The compound further displayed an EC50 in test [3] of 1.14 µM. The “adipogenic activity (differentiation to adipocytes, Oil Red O)” value in test [4] is listed as “induced 3T3-L1 preadipocyte differentiation”.

Take `CCCc1cc(OC)c(O)c(-c2cc(CCC)cc(OC)c2O)c1` [Compound 2, tetrahydrodieugenol]: the affinity in test [2] corresponds to a Ki of 0.32 µM. For the same compound, the “Mouse PPARγ Maximal Fold Activation” value in test [3] (setting [9]) came out at 2.98. For the same compound, in test [3] (setting [10]), the EC50 amounted to 0.38 µM. For the same compound, the “adipogenic activity (differentiation to adipocytes, Oil Red O)” value in test [4] is on record as “induced 3T3-L1 preadipocyte differentiation”. In addition, in test [5], the “hPPARγ Maximal Fold Activation” value was found to be 3.34, the “concentration to reach saturation response (maximal activation)” value is on record as “approximately 1 μM” and the concentration for a half-maximal effect (EC50) was 0.33 µM.

Regarding `C=CCc1ccc(O)c(OC)c1` [Compound 4, eugenol, reference compound], in test [2] (test concentrations up to 100 μM), the “binding to the hPPARγ LBD” value is “did not bind to the receptor at all”. Further, the “TRAP220/DRIP-2 coactivator peptide recruitment to the PPARγ LBD” value in test [8] is listed as “not active”. In addition, the “adipogenic activity (differentiation to adipocytes, Oil Red O)” value in test [4] is “no adipogenic activity”.
